Data on three molecules can be found in ChEMBL document CHEMBL4257478, “Design, synthesis and evaluation of (R)-3-(7-(methyl(7H-pyrrolo[2,3-d]pyrimidin-4-yl)amino)-5-azaspiro[2.4]heptan-5-yl)-3-oxopropanenitrile as a JAK1-selective inhibitor” (Medchemcomm, 2018).

Some results are limits rather than exact numbers.

Data set [1] can be described thus: Metabolic stability in dog liver microsomes assessed as parent compound remaining at 1 uM preincubated for 5 mins followed by addition of NADPH regenerating system and measured after 30 mins by LC-MS/MS method. The format is ADME, Canis lupus familiaris, microsome. The conditions noted are these: read-out: Stability. In a few lines:
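Liver microsomes (0.5 mg/mL; human, dog or mouse) in 0.1 M phosphate buffer with test article at 1 μM, preincubated 5 min at 37 °C. NADPH regenerating system added, then 30 min at 37 °C. Acetonitrile with chlorpropamide internal standard added, sample centrifuged, supernatant analysed by LC-MS/MS.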
(Microsomes from liver hold many membrane-bound enzymes, among them those of drug oxidation.)

Data set [2] concerns the target Voltage-gated inwardly rectifying potassium channel KCNH2 (Homo sapiens, UniProt Q12809). In words: Inhibition of human ERG expressed in HEK293 cells after 5 mins by automated planar patch clamp method. The class given is cell-based. For orientation: In patch-clamp work, channel activity is measured electrically.
Data set [3] has as its target T1, CYP1A2 (Homo sapiens, UniProt P05177).
T1 sequence (P05177 whole entry): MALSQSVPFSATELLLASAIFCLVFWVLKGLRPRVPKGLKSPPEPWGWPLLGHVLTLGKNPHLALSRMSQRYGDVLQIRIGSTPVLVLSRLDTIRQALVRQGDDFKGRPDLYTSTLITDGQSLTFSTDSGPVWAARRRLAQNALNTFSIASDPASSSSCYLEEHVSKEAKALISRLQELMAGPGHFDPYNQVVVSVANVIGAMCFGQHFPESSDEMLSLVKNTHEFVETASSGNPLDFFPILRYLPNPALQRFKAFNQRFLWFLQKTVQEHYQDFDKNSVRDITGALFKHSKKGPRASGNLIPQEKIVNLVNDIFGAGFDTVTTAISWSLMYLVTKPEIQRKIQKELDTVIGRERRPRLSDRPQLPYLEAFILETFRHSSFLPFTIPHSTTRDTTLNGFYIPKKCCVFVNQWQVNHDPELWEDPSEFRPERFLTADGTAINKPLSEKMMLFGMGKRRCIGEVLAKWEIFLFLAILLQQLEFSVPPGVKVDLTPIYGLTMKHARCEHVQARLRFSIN
The data set can be described thus: Inhibition of CYP1A2 in human liver microsomes assessed as remaining activity at 10 uM using phenacetin as substrate preincubated for 5 mins followed by addition of NADPH regenerating system and measured after 15 mins by LC-MS/MS analysis relative to control. The class given is ADME. The settings on record: probe phenacetin, read-out: Activity. In a few lines:
(§1)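 Human liver microsomes (0.25 mg/mL) in 0.1 M phosphate buffer with test article at 0 or 10 μM and substrate cocktail, preincubated 5 min at 37 °C. Cocktail A: phenacetin 50 μM, coumarin 2.5 μM, S-mephenytoin 100 μM, dextromethorphan 5 μM, midazolam 2.5 μM. Cocktail B: bupropion 50 μM, amodiaquine 2.5 μM, tolbutamide 100 μM, chlorzoxazone 50 μM. NADPH system added, then 15 min at 37 °C; acetonitrile quench, LC-MS/MS.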

Data set [4] concerns the target T2, CYP2B6 (Homo sapiens, UniProt P20813).
T2 sequence (P20813 whole entry): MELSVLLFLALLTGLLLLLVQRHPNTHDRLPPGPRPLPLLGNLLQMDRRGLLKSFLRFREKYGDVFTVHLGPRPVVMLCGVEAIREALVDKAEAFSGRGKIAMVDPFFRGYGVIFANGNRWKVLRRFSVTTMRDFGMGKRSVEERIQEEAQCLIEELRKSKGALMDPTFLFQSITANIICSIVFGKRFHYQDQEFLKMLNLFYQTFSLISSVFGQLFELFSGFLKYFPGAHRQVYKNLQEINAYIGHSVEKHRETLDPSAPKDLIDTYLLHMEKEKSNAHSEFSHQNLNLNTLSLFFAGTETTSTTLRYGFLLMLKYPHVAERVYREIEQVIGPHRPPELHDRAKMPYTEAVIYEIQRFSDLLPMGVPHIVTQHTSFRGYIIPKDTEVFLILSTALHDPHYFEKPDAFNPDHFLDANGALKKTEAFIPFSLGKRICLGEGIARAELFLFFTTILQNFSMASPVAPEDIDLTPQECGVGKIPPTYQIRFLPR
The data set can be described thus: Inhibition of CYP2B6 in human liver microsomes assessed as remaining activity at 10 uM using bupropion as substrate preincubated for 5 mins followed by addition of NADPH regenerating system and measured after 15 mins by LC-MS/MS analysis relative to control. The class given is ADME. The conditions noted are these: probe bupropion, read-out: Activity. The procedure, abridged: as §1

In data set [5] the target is T3, CYP2C8 (Homo sapiens, UniProt P10632).
T3 sequence (P10632 whole entry): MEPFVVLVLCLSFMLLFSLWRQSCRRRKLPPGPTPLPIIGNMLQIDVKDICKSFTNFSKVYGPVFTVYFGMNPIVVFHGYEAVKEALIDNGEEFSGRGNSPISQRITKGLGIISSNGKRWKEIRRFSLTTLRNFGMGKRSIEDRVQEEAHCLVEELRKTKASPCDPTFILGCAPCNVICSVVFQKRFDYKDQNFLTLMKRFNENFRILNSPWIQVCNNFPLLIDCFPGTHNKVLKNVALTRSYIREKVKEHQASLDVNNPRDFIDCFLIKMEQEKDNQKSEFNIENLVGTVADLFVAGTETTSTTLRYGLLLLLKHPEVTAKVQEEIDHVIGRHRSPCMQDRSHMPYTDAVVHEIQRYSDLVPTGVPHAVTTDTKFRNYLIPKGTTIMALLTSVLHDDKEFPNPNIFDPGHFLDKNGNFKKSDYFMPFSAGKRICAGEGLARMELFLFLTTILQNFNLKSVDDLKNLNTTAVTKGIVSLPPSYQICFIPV
In words: Inhibition of CYP2C8 in human liver microsomes assessed as remaining activity at 10 uM preincubated for 5 mins followed by addition of NADPH regenerating system and measured after 15 mins by LC-MS/MS analysis relative to control. The format is ADME. The conditions noted are these: read-out: Activity.

Data set [6] addresses CYP2E1 (Homo sapiens, UniProt P05181). In words: Inhibition of CYP2E1 in human liver microsomes assessed as remaining activity at 10 uM using chlorzoxazone as substrate preincubated for 5 mins followed by addition of NADPH regenerating system and measured after 15 mins by LC-MS/MS analysis relative to control. The format is ADME. The conditions noted are these: probe chlorzoxazone, read-out: Activity. The procedure, abridged:
as §1

The nature of data set [7]: Cmax in Sprague-Dawley rat at 10 mg/kg, po after 0.25 to 24 hrs by LC-MS/MS method. The format is ADME, organism-based. More on the design: dose 10 mg/kg, route oral. The settings on record: in vivo. The procedure, abridged: (§2)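 Male Sprague Dawley rats, 7-8 weeks old, n=4 per group. IV dose 5 mg/kg free base in 10% ethanol/90% PEG400; oral dose 10 mg/kg as corn oil suspension after 16 h fast. Blood taken 0.08-24 h (IV) or 0.25-24 h (PO). Plasma diluted in acetonitrile with internal standard, analysed by LC-MS/MS, parameters by non-compartmental analysis.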

A short description of data set [8]: Half life in Sprague-Dawley rat at 10 mg/kg, po after 0.25 to 24 hrs by LC-MS/MS method. The format is ADME, organism-based. The conditions noted are these: in vivo. The procedure, abridged: as §2
Data set [9] relates to Rattus norvegicus. The data set can be described thus: AUC (0 to t) in Sprague-Dawley rat at 10 mg/kg, po after 0.25 to 24 hrs by LC-MS/MS method. The format is ADME, organism-based. More on the design: time lower 0.25 hr, dose 10 mg/kg, time upper 24 hr, route oral. The conditions noted are these: in vivo. The procedure, abridged:
as §2

Data set [10] is described as follows: MRT in Sprague-Dawley rat at 10 mg/kg, po after 0.25 to 24 hrs by LC-MS/MS method. The format is ADME, organism-based. The conditions noted are these: in vivo. In a few lines:
as §2

For data set [11], the species on record is Homo sapiens. The data set can be described thus: Selectivity index, ratio of IC50 for human JAK2 to IC50 for human JAK1. In a few lines:
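Kinase activity assays run as a commercial service at Km ATP; IC50 values fitted from concentration-response data; ratio of JAK2 to JAK1 IC50.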

Chain of CYP2E1 (P05181 whole entry): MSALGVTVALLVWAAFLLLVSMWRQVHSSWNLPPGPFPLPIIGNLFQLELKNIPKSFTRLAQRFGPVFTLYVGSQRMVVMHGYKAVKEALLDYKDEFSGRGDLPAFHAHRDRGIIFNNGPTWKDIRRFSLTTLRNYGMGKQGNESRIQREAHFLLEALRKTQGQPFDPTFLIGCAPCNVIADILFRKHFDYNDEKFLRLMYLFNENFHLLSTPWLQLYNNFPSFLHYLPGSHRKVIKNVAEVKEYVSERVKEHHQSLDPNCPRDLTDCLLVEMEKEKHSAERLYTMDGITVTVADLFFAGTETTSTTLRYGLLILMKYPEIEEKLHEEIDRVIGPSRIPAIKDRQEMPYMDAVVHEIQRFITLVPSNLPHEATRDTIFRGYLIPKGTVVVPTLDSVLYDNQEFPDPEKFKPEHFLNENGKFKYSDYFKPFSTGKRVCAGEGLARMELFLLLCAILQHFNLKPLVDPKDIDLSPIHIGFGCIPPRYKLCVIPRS
Chain of Voltage-gated inwardly rectifying potassium channel KCNH2 (Q12809 whole entry): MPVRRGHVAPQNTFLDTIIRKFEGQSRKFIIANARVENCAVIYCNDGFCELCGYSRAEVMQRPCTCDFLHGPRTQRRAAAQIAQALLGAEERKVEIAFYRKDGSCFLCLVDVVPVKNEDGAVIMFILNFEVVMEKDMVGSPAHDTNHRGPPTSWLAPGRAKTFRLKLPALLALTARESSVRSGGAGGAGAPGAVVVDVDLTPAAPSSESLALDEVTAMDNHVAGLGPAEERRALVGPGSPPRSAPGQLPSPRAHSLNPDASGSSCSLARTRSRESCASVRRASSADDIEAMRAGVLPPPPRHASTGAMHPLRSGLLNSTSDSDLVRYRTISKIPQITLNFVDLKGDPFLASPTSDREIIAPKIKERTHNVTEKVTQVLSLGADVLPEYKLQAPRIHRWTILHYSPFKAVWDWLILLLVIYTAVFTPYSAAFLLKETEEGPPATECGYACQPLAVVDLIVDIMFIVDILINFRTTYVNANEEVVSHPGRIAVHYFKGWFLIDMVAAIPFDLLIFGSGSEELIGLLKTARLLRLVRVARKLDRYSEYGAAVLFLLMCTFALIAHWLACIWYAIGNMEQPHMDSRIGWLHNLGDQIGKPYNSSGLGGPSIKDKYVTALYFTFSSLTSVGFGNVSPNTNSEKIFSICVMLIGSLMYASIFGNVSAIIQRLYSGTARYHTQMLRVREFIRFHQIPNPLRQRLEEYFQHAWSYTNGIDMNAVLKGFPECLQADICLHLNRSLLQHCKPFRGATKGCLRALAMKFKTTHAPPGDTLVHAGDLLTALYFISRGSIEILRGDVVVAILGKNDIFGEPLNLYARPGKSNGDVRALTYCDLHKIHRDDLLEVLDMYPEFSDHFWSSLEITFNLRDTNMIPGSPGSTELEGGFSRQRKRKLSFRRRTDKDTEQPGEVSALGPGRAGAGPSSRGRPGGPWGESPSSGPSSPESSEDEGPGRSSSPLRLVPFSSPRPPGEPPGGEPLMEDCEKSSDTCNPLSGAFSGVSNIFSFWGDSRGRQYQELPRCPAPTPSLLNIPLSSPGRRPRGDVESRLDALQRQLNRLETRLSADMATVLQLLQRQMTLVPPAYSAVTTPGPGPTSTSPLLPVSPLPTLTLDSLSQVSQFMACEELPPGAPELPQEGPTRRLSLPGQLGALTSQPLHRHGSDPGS

Broadly, the IC50 is the concentration needed to halve the response being measured. Read a high IC50 as weaker potency. As usually defined, the Cmax is the highest concentration seen after dosing. What is called half-life is how long it takes for the measured level to halve. Read a low half-life as rapid decline. A word on the MRT: it is the average time that molecules of a dose stay in the body. For the molecule `CN(c1ncnc2[nH]ccc12)[C@H]1CN(C(=O)CC#N)CC12CC2`, the remaining at 0.5 h, 1 µM in data set [1] stood at 99.9%. The same molecule returned an IC50 in [2] of 120 µM. Further, the activity at 0.25 h, 10 µM came out at 92.5% in [3], 91.5% in data set [4], 81% in data set [5] and 50.3% in data set [6]. This molecule showed a Cmax in [7] of 1000 ng/mL. The half-life in [8] was 2.1 h. Further, the AUCt in data set [9] was 1900 ng·h/mL. For the same molecule, the MRT in data set [10] came to 3.1 h.
In the case of `CCS(=O)(=O)N1C[C@H](N(C)c2ncnc3[nH]ccc23)C2(CC2)C1`, the Ratio IC50 in data set [11] is 25. Besides, the remaining at 0.5 h, 1 µM in data set [1] was 56.1%. Further, the activity at 0.25 h, 10 µM in data set [3] was 99.9%; in data set [4] it was greater than 100%; in data set [5], greater than 100%; in data set [6], 63.9%.
`CN(c1ncnc2[nH]ccc12)[C@H]1CN(S(=O)(=O)c2cccc(C#N)c2)CC12CC2`: the Ratio IC50 in [11] came out at 10. Moreover, the remaining at 0.5 h, 1 µM in data set [1] turned out to be 5.5%. Besides, the activity at 0.25 h, 10 µM stood at 65.7% in [3], 92% in [4], 66.2% in data set [5] and 59.8% in [6].
